ABCG2 block = blocks JC-1 efflux by human ABCG2 transporter | Q9UNQ0 | IgMXP3 cells, flow cytometry | inhibition, % at 6.6 µM | actives 0.1% (n = 190,000) | AID 1325;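 active = inhibition above 80%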;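 also: 0% = DMSO and 100% = nicardipine control wells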
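Incubation: cells with compound and JC-1, 10 min at 25 °C, rotating, no wash / Test system: IgMXP3 (ABCG2) plus far-red-tagged CCRF-Adr (ABCB1) cells / Compound dosing: one concentration, 6.6 µM final / Also added: JC-1 fluorescent substrate / Evaluation: efflux inhibition in percent versus controls / Detection: flow cytometry, 530 nm JC-1 signal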
ABCB1 block = human ABCB1 inhibition, ABCG2 as counter-screen. P08183. CCRF-Adr cells, JC-1 efflux, flow cytometry. inhibition, % at 6.6 µM. actives 0.067% (n = 190,000). AID 1326; in the data active = inhibition above about 40%;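 also: 0% = vehicle and 100% = reference inhibitor; higher value means more JC-1 retained so stronger ABCB1 efflux block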
DDE Tn6 FP inh = disrupts Tn6 cyclic peptide binding to fibrin D-Dimer-E complex; actives 0.21% (n = 370,000); Fibrin DD(E) TRITC-Tn6 fluorescence polarization displacement; P02675; inhibition, % at 8.3 µM;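 active = inhibition above a per-campaign cutoff: mean of compounds within control limits plus 3 SD, cut at about 15% in these data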;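 also: 0% = median of all compound wells on the plate and 100% = blocking peptide control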
Ins promoter up = MIN6 insulin promoter up-regulation. MIN6 insulin promoter-GFP reporter, high-content imaging; active compounds read high. z-score at 5 µM. actives 0.3% (n = 190,000). AID 1625;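 active = z-score above 3 at 5 µM with at least 500 cells counted in the well; inconclusive = wells under 500 cells, flagged as cytotoxic or low count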
GRK2 inh = human GRK2 inhibition via aptamer displacement. P25098. bead flow cytometry, FAM-aptamer displacement from GRK2. inhibition of aptamer binding, % at 10 µM. actives 0.59% (n = 330,000). AID 488847;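 active = inhibition of aptamer binding above 40%, roughly 3 SD of noise, on plates passing a quality check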;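 also: median bead fluorescence of bound FAM aptamer so fluorescent compounds give negative values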
Target sequence (P25098 whole entry, looked up): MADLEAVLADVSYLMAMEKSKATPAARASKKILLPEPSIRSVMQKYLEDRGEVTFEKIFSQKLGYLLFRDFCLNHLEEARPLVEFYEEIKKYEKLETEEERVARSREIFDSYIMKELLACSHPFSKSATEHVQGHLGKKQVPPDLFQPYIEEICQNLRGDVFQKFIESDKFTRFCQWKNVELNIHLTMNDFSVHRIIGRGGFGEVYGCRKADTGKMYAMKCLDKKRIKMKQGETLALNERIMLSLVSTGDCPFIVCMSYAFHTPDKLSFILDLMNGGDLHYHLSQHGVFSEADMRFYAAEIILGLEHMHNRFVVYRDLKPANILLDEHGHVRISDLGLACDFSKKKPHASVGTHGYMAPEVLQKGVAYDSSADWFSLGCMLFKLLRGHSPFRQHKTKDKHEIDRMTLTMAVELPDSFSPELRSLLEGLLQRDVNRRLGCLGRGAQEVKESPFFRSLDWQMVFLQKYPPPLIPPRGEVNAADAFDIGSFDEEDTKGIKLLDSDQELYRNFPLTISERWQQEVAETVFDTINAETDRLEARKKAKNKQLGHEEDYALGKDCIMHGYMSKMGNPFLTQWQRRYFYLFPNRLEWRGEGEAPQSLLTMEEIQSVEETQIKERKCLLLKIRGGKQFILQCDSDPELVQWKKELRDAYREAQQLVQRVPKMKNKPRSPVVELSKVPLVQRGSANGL
Tn7 DDE FP = inhibitors of Tn7 peptide binding to human fibrin DD(E). AID 720508. FP displacement of FITC-Tn7 peptide from fibrin DD(E); 0% = median of compound wells per plate. actives 0.13% (n = 370,000). inhibition, % at 8.3 µM. P02675;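 active = inhibition above the mean of compounds falling within the control limits plus 3 SD of them, cut at about 14% in these data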;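 also: 0% = plate median of compound wells and 100% = 10 µM Aha-Tn7 peptide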
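Test system: human clot-derived fibrin DD(E) complex / Quantity: 2 µM final DD(E) protein / Incubation: 10 min plus 3 h, room temperature / Measured by: fluorescence polarization / Benchmarks: high control of 10 µM Aha-Tn7 peptide / Replicates: singlicate testing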
The depositor's hits bear a star. An excerpt weighted towards active compounds, which were near 0.99% of everything screened.

Screening O=C1C2CC=C(Cl)CC2C(=O)N1CCC[n+]1cccc2ccccc21 (centres undefined) returned ABCG2 block 6, ABCB1 block 0, DDE Tn6 FP inh 2, Ins promoter up 0.04, GRK2 inh 83* and Tn7 DDE FP 5.
Screening Cc1cc(C)c(S(=O)(=O)NCc2nc3nc(C)cc(C)n3n2)c(C)c1 returned DDE Tn6 FP inh 1, GRK2 inh 0 and Tn7 DDE FP 6.
Screening CN1C2=NC(c3ccc4ccccc4c3)CC(=O)N2/C(=C\c2ccccc2)C1c1ccccc1C(F)(F)F (centres undefined) returned DDE Tn6 FP inh 1 and Tn7 DDE FP 4.
CCS(=O)(=O)c1ccc2oc(SCC(=O)NC3CCCC(C)C3C)nc2c1 (centres undefined) was read as ABCG2 block 11, ABCB1 block 3, DDE Tn6 FP inh -2, Ins promoter up 4.3*, GRK2 inh 0 and Tn7 DDE FP -5.
Screening CCC(C(=O)NCC1CCCO1)N(Cc1ccccc1)C(=O)CNS(=O)(=O)c1ccccc1 (centres undefined) returned DDE Tn6 FP inh 2, GRK2 inh 1 and Tn7 DDE FP -8.
`O=C(Nc1ccc([N+](=O)[O-])cc1)Nc1ccc(OC(F)F)c(Cl)c1` gave ABCG2 block 86*, ABCB1 block 27, DDE Tn6 FP inh -19, Ins promoter up inconclusive, GRK2 inh 0 and Tn7 DDE FP -11.
Screening Cc1cccc(Cn2cc(COC(=O)NCC(C)C)nn2)c1 returned DDE Tn6 FP inh 4 and Tn7 DDE FP -2.
Cc1ccc(-c2cc(-c3ccco3)c3c(N)c(C(=O)NN)oc3n2)cc1 was read as DDE Tn6 FP inh -4, Ins promoter up 3*, GRK2 inh 0 and Tn7 DDE FP 3.
Screening COc1cccc(/C=C2\SC(=S)N(CCCC(=O)N3CCCC3)C2=O)c1 returned DDE Tn6 FP inh 0, GRK2 inh 55* and Tn7 DDE FP 7.
`CCOC(=O)[C@]12CCCCC/C=C\1N(Cc1ccc(OC)cc1)C(=O)[C@H]2CC(=O)NCCC(C)C` gave DDE Tn6 FP inh 6 and Tn7 DDE FP 4.
For COc1ccc(C[N+]2=C(N)NC3=C(C)Cn4c(=O)n(-c5ccccc5)c(=O)n4C3C2)c(OC)c1 (centres undefined) the results were DDE Tn6 FP inh -1 and Tn7 DDE FP -1.
Screening Cc1ccc(-c2nc(-c3ccncc3)no2)cc1C returned DDE Tn6 FP inh 1, GRK2 inh 0 and Tn7 DDE FP -4.
For COc1ccc(C(=O)N2CCN(c3ccc([N+](=O)[O-])c(NCCc4ccc(OC)c(OC)c4)c3)CC2)cc1 the results were ABCG2 block 15, ABCB1 block 24, DDE Tn6 FP inh -1, Ins promoter up inconclusive, GRK2 inh 0 and Tn7 DDE FP 4.
For CCOC(=O)/C(C#N)=N/Nc1ccc(S(=O)(=O)N2CCc3ccccc32)cc1 the results were ABCG2 block 0, ABCB1 block 0, DDE Tn6 FP inh -5, Ins promoter up -0.09, GRK2 inh 82* and Tn7 DDE FP -7.
Screening COc1ccc2c(C(c3ccccc3O)C3CCCN3S(=O)(=O)c3ccc(C)cc3)cn(C)c2c1 (centres undefined) returned DDE Tn6 FP inh -5 and Tn7 DDE FP -1.
Screening COC(=O)c1c[nH]n2c(=O)c(Cc3ccc(F)cc3Cl)c(C)nc12 returned ABCG2 block 13, ABCB1 block 0, DDE Tn6 FP inh -3, Ins promoter up 3.4*, GRK2 inh 0 and Tn7 DDE FP -2.
`O=C(NCc1cccs1)C1CCCN(S(=O)(=O)c2ccccc2)C1` (centres undefined) gave DDE Tn6 FP inh 3 and Tn7 DDE FP 4.
Cc1ccc2c(c1C)NC(C(=O)O)C1CC=CC21 (centres undefined) was read as ABCG2 block -2, ABCB1 block -1, Ins promoter up 1 and GRK2 inh 47*.
CCOC(=O)C1CCCN(CCC(=O)Nc2ccccc2)C1 (centres undefined) was read as DDE Tn6 FP inh -1, Ins promoter up -0.44, GRK2 inh 0 and Tn7 DDE FP 1.
COc1ccc(-n2c(Cc3cccn3C)nnc2SCC(=O)Nc2cccc(C)c2C)cc1 was read as ABCG2 block 0, ABCB1 block -2, DDE Tn6 FP inh -5, Ins promoter up 3*, GRK2 inh 1 and Tn7 DDE FP -2.
Cc1c(NS(=O)(=O)c2ccccc2)c(=O)n(-c2ccccc2)n1C was read as ABCG2 block 2, ABCB1 block 0, DDE Tn6 FP inh 1, Ins promoter up 0.06, GRK2 inh 2 and Tn7 DDE FP -4.
Screening CC(C)(C)S(=O)N1Cc2cc(C(=O)NCc3ccc(Oc4ccccc4)cc3)nc(-c3cccc(-c4cc5ccccc5o4)c3)c2[C@H]1CCO (some centres undefined) returned DDE Tn6 FP inh 17* and Tn7 DDE FP 4.
`Cn1c(-c2ccc(F)cc2)cc2onc(-c3c(F)cccc3Cl)c2c1=O` gave DDE Tn6 FP inh -6, GRK2 inh 52* and Tn7 DDE FP 7.
Screening COc1ccc(-n2c(Cc3cccn3C)nnc2SCC(=O)Nc2ccccc2C)cc1 returned ABCG2 block 6, ABCB1 block 2, DDE Tn6 FP inh -2, Ins promoter up 0.11, GRK2 inh 0 and Tn7 DDE FP -7.
`CC(=O)C1CCC2C3CC=C4CC(SC(=N)N)CCC4(C)C3CCC12C` (centres undefined) gave DDE Tn6 FP inh 1 and Tn7 DDE FP -4.
CCOC(=O)CC1C(=O)NCCN1S(=O)(=O)c1ccc(Cl)cc1Cl (centres undefined) was read as ABCG2 block 0, ABCB1 block 0, DDE Tn6 FP inh -9, Ins promoter up 3.3*, GRK2 inh 0 and Tn7 DDE FP -6.
For O=c1oc2c(CN3CCCCC3)c(O)ccc2cc1-c1nc2ccccc2[nH]1 the results were DDE Tn6 FP inh 2, Ins promoter up 3.6* and Tn7 DDE FP 6.
Screening CN1CCN(Cc2nc(N)nc(Nc3ccc4c(c3)OCCO4)n2)CC1 returned ABCG2 block 5, ABCB1 block 2, DDE Tn6 FP inh -5, Ins promoter up 4.7*, GRK2 inh 0 and Tn7 DDE FP 1.
For O=C(O)/C=C/C(=O)Nc1ccc(Oc2ccc(NC(=O)/C=C/C(=O)O)cc2)cc1 the results were ABCG2 block -3, ABCB1 block -1, Ins promoter up 0.19 and GRK2 inh 8.
CCOC(=O)c1sc(NC(=O)c2sccc2C)cc1C was read as ABCG2 block 6, ABCB1 block 1, DDE Tn6 FP inh -9, Ins promoter up 3.1*, GRK2 inh 1 and Tn7 DDE FP 0.
Screening CCN(CC)c1ccc(/C=C2/C(=O)ON=C2C)cc1 returned ABCG2 block 1, ABCB1 block -1, DDE Tn6 FP inh 1, Ins promoter up -0.08, GRK2 inh 0 and Tn7 DDE FP -4.

Source: PubChem (several laboratories)
